The values that follow come from ChEMBL document CHEMBL1122914, “Synthesis and biological activity of pentapeptide analogues of the potent angiotensin converting enzyme inhibitor 5(S)-benzamido-4-oxo-6-phenylhexanoyl-L-proline” (J Med Chem, 1985).

Assay type in all cases: functional
Assay [1] concerns Rattus norvegicus. The experiment in a line: Compound was evaluated for its maximum effect value on hypertensive rats by peroral administration at a dose of 30 mg/kg. The note with it: route oral.
Assay [2] has as its system Rattus norvegicus. Description: Compound was evaluated for its base line value on hypertensive rats by peroral administration at a dose of 30 mg/kg. The note with it: route oral.
Assay [3] relates to Rattus norvegicus. Description: Compound was evaluated for itschange in blood pressure value on hypertensive rats by peroral administration at a dose of 30 mg/kg at 8 hr. The note with it: route oral.
In assay [4] the test system is Rattus norvegicus. The experiment in a line: Compound was evaluated for change in blood pressure in hypertensive rats by peroral administration at a dose of 3.0 mg/kg at 1 hr. The note with it: route oral.
Assay [5] relates to Rattus norvegicus. The experiment in a line: Compound was evaluated for maximum effect in hypertensive rats by peroral administration at a dose of 3.0 mg/kg. The note with it: route oral.
The test system of assay [6] is Rattus norvegicus. Description: Compound was evaluated for its maximum effect value on hypertensive rats by peroral administration at a dose of 3.0 mg/kg. The note with it: route oral.
For assay [7], the system named is Rattus norvegicus. Description: Compound was evaluated for itschange in blood pressure value on hypertensive rats by peroral administration at a dose of 3.0 mg/kgat 4 hr. The note with it: dose 3 mg/kg; route oral. The method in brief: (§1)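 One-clip/two-kidney renal hypertension was induced with a silver clip on the left renal artery, leaving the other kidney intact. Several weeks later, rats were cannulated and those with mean pressure above 160 mmHg were used. Four conscious rats per compound received an oral dose in 0.25% methylcellulose (5 mL/kg), and two received vehicle only. Mean aortic pressure was read before dosing, hourly for 8 h, and at 24 h.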

For assay [8], the system named is Rattus norvegicus. The experiment in a line: Compound was evaluated for its base line value on hypertensive rats by peroral administration at a dose of 3.0 mg/kg. The note with it: route oral.
The nature of assay [9]: Percent recovery of compound in rats over 24 hr when administered orally at a dose of 4.3 mg, 4.09(uCi); and activity calculated from bile of rats at time (5-6 h). The procedure, abridged:
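Adult male Sprague-Dawley rats were fasted overnight, with chow and water otherwise ad libitum. The tritiated proline-4-labelled analogue was given orally in dilute NaHCO3. Bile was collected at timed intervals and urine over 24 h. Aliquots were counted by liquid scintillation, with quench correction by automatic external standardization and a quench curve. Recovery was expressed as percent of the dosed radioactivity.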

For assay [10], the system named is Rattus norvegicus. The experiment in a line: Compound was evaluated for its base line value in hypertensive rats by peroral administration at a dose of 6.4 mg/kg. The note with it: route oral. The method in brief: as §1
Assay [11] deals with Rattus norvegicus. Description: Compound was evaluated for change in blood pressure value in hypertensive rats by peroral administration at a dose of 6.4 mg/kg at 8 hr. The note with it: route oral. The procedure, abridged:
as §1

The subject of assay [12] is Rattus norvegicus. Description: Compound was evaluated for maximum effect in hypertensive rats by peroral administration at a dose of 6.4 mg/kg. The note with it: route oral. The procedure, abridged:
as §1

Take `O=C(N[C@@H](Cc1ccccc1)C(=O)CCC(=O)N1CCC[C@H]1C(=O)O)c1ccccc1`: the “Mean aortic blood pressure” value with Rattus norvegicus [1] was 178 mmHg; in the assay with Rattus norvegicus [2], 190 mmHg; with Rattus norvegicus [3] it was -12 mmHg.

As for `C[C@H](CS)C(=O)N1CCC[C@H]1C(=O)O` [CAPTOPRIL], the Mean aortic blood pressure with Rattus norvegicus [4] is -93 mmHg; with Rattus norvegicus [5], 99 mmHg.

Turning to `NCCCCC(NC(=O)C1CCC1)C(=O)NC(Cc1ccccc1)C(=O)CCC(=O)N1CCCC1C(=O)O.O=C(O)C(F)(F)F` (configuration not stated), the “Mean aortic blood pressure” value with Rattus norvegicus [6] is 173 mmHg; with Rattus norvegicus [7], -22 mmHg; with Rattus norvegicus [8] it was 195 mmHg.

On to `[3H]C1CC(C(=O)O)N(C(=O)CCC(=O)C(Cc2ccccc2)NC(=O)C(CCCCN)NC(=O)C2CCC2)C1` (configuration not stated), for which the Recovered radioactivity in [9] is listed as 1.42%.

As to `CC(CC(=O)C(Cc1ccccc1)NC(=O)C(CCCCN)NC(=O)C1CCC1)C(=O)N1CCCC1C(=O)O.O=C(O)C(F)(F)F` (configuration not stated), the entries for the “Mean aortic blood pressure” value in the assay with Rattus norvegicus [10], in the assay on Rattus norvegicus [11] and in the assay with Rattus norvegicus [12] were 186 mmHg, -5 mmHg and 181 mmHg, respectively.
